Laboratory results taken from paper PMC4161670 (Molecular Psychiatry, 2014).
Bridge positions count the residues as written; N and C are the ends. Ends that are not written are not given here.

What was measured:
recombinant BACE1 = recombinant BACE1 (Homo sapiens, UniProt P56817); experiment: In vitro BACE1 activity assay; type: biochemical
5XFAD mice = experiment: Serum Aβ after a single injection; type: in vivo, mouse
In short: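 Female 5XFAD mice got a single i.p. injection of test compound or PBS. Serum was drawn before and after injection. Aβ1–42 was measured by sandwich ELISA: 21F12 capture, biotinylated N-terminal detection, streptavidin-alkaline phosphatase and a fluorescent substrate. Samples were diluted twofold to fivefold. Lowest detection level was 1.6 pg ml−1, from a standard curve.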

Dutch APP mice = experiment: Serum Aβ after a single injection; type: in vivo, mouse; details: single i.p. 200 μg kg^-1
Tg2576 mice = experiment: APP processing in brain; type: in vivo, mouse; details: Tg2576, chronic treatment, western blot 6E10, n = 6 per group
In short: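 Tg2576 females, 9 months old, given test compound at 200 μg kg−1 i.p. or PBS once daily for 10 weeks; n=6 per group for blots. Brain proteins were fractionated into TBS-soluble, TBS-X and formic acid fractions. Reduced SDS-PAGE and western blot used human APP-specific 6E10. Full-length APP and C99 were quantitated from the TBS-X fraction and sAPP from the TBS-soluble fraction. Mean±s.e.; t-tests.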

[1] = cited from earlier work
[2] = cited from earlier work; remark: listed apart in the source

Chain of recombinant BACE1 (P56817 46-501, species assumed): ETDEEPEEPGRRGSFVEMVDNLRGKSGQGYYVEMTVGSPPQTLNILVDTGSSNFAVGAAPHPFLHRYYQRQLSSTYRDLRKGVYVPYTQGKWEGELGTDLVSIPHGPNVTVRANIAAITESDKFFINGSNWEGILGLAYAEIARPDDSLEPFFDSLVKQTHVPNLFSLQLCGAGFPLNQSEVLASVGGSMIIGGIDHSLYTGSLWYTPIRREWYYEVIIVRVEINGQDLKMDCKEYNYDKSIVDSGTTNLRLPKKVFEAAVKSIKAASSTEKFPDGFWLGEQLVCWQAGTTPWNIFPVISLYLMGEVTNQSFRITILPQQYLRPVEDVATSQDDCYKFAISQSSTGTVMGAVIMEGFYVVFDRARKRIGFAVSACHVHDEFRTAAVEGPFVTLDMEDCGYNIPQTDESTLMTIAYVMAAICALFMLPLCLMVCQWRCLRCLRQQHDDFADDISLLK

Row | Substance | inhibition of BACE1 activity (recombinant BACE1; purified BACE1, dose-dependent, concentration not given) [%] | change of serum Aβ after i.c.v. versus i.p. injection (in words) (5XFAD mice; single i.c.v. 200 μg kg^-1 vs single i.p. 200 μg kg^-1, P=0.03) | change of serum Aβ1-42 and Aβ1-40 after one injection (in words) (5XFAD mice; single i.p. 200 μg kg^-1) | dose dependence of serum Aβ1-42 change after challenge (in words) (5XFAD mice; single i.p. challenge, Figure 3e) | change of serum Aβ1-40 and Aβ1-42 after one injection (in words) (Dutch APP mice) | level of APP fragment C99 in brain versus controls (in words) (Tg2576 mice) | passage of the blood-brain barrier (in words) [1] | ability to inhibit BACE1 activity (in words) (recombinant BACE1; purified BACE1, same assay as amylin) | aggregation (in words) [2]
1 | Amylin (KCNTATCATQRLANFLVHSSNNFGAILSSTNVGSNTY; not fully specified (C-terminus, bridges); cysteine pairing not given here; UniProt P10997 34-70, looked up) | 70 | much greater surge of Aβ in serum than a peripheral i.p. injection | increased level of Aβ1–42 but not of Aβ1–40 in serum | dose dependent | provoked a surge of Aβ1–40 but not of Aβ1–42 in the blood | lower levels of the APP processing fragments C99 | passes through the blood–brain barrier (BBB) easily |  | 
2 | Pramlintide (KCNTATCATQRLANFLVHSSNNFGPILPPTNVGSNTY-NH2; disulfide 2-7; chains of the INN, looked up) |  |  |  |  |  | did not reduce C99 levels |  | little or no ability to inhibit BACE1 activity | does not form aggregates
